Reference: ChEMBL document CHEMBL1275524, “Activities of antifungal agents against yeasts and filamentous fungi: assessment according to the methodology of the European Committee on Antimicrobial Susceptibility Testing” (2008)
Values after ≈ are worked out from the molar mass of the structure shown.

Key:
Trichosporon inkin [1] = assay: Antifungal activity against Trichosporon inkin by EUCAST method; format: functional
How it was run: (§1)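 Nonfermentative yeasts were tested by the EUCAST microdilution recommendations with one change: plates were sealed and agitated at 350 rpm and 30°C for 48 h.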

Sporothrix schenckii [2] = assay: Antifungal activity against Sporothrix schenckii; format: functional
How it was run: (§2)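 Broth microdilution following the EUCAST reference procedure for spore-forming moulds, in flat-bottom plates with RPMI 1640 plus 2% glucose. Inoculum was 2 × 10^5 to 5 × 10^5 CFU/ml. MICs were read visually at 24 and 48 h as 100% growth reduction versus a drug-free control for polyenes and azoles. MEC was used for caspofungin. Tests were run in duplicate and repeated twice.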

Fusarium solani [3] = assay: Antifungal activity against Fusarium solani by EUCAST method; format: functional
Saccharomyces cerevisiae [4] = assay: Antifungal activity against Saccharomyces cerevisiae; format: functional
How it was run: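 Broth microdilution following EUCAST for fermentative yeasts, in flat-bottom plates with RPMI 1640 plus 2% glucose. Inoculum was 0.5 × 10^5 to 2.5 × 10^5 CFU/ml. End points were read spectrophotometrically at 24 h: ≥90% growth reduction versus a drug-free control for amphotericin B, and 50% OD reduction for azoles and caspofungin. MFC was the lowest concentration giving 99% killing.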

[5] = Antifungal activity against Cryptococcus neoformans var. neoformans; format: functional; conditions: Cryptococcus deneoformans
How it was run: (§3)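 EUCAST yeast microdilution, modified for nonfermentative yeasts: plates were sealed and agitated at 350 rpm and 30°C for 48 h.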

Clavispora lusitaniae [6] = assay: Antifungal activity against Candida lusitaniae by EUCAST method; format: functional
How it was run: (§4)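 Broth microdilution in flat-bottom plates in RPMI 1640 with 2% glucose; inoculum 0.5 × 105 to 2.5 × 10^5 CFU/ml. MICs were read spectrophotometrically at 24 h. AMB endpoint: ≥90% growth reduction vs drug-free control well. Azole and CPF endpoint: 50% reduction in optical density. MFC was taken as the lowest concentration giving 99% killing.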

[7] = tested on: Meyerozyma guilliermondii; assay: Antifungal activity against Candida guilliermondii; format: functional; how it was run: as §4
Mucor hiemalis = assay: Antifungal activity against Mucor hiemalis; format: functional
Lichtheimia corymbifera [8] = assay: Antifungal activity against Absidia corymbifera by EUCAST method; format: functional
[9] = tested on: Meyerozyma guilliermondii; assay: Antifungal activity against Candida guilliermondii by EUCAST method; format: functional; how it was run: as §4
Talaromyces marneffei [10] = assay: Antifungal activity against Penicillium marneffei by EUCAST method; format: functional
Aspergillus terreus [11] = assay: Antifungal activity against Aspergillus terreus by EUCAST method; format: functional
Aspergillus flavus [12] = assay: Antifungal activity against Aspergillus flavus; format: functional
Scedosporium apiospermum [13] = assay: Antifungal activity against Scedosporium apiospermum by EUCAST method; format: functional; how it was run: as §2
Curvularia australiensis [14] = assay: Antifungal activity against Bipolaris australiensis by EUCAST method; format: functional
How it was run: (§5)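 Dematiaceous fungi were tested by the EUCAST spore-forming mold reference procedure: flat-bottom microdilution plates, RPMI 1640 plus 2% glucose, inoculum 2 × 105 to 5 × 10^5 CFU/ml. Endpoints were read visually at 24 and 48 h. Polyenes and azoles: 100% growth reduction vs drug-free control. CPF: minimum effective concentration. Run in duplicate and repeated twice.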

Pichia kudriavzevii [15] = assay: Antifungal activity against Candida krusei; format: functional
How it was run: (§6)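 EUCAST broth microdilution for yeasts in flat-bottom plates, RPMI 1640 with 2% glucose, inoculum 0.5 × 105 to 2.5 × 10^5 CFU/ml. […] MFC is the lowest concentration giving 99% killing.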

Candida parapsilosis [16] = assay: Antifungal activity against Candida parapsilosis; format: functional; conditions: Lodderomyces parapsilosis; how it was run: as §4
Fusarium solani [17] = assay: Antifungal activity against Fusarium solani; format: functional
Pichia kudriavzevii [18] = assay: Antifungal activity against Candida krusei by EUCAST method; format: functional; how it was run: as §4
Curvularia lunata [19] = assay: Antifungal activity against Curvularia lunata; format: functional
Lichtheimia corymbifera [20] = assay: Antifungal activity against Absidia corymbifera; format: functional
Rhizopus = assay: Antifungal activity against Rhizopus species; format: functional; how it was run: as §2
Aspergillus flavus [21] = assay: Antifungal activity against Aspergillus flavus by EUCAST method; format: functional
Candida tropicalis [22] = assay: Antifungal activity against Candida tropicalis; format: functional; how it was run: as §4
Cryptococcus gattii [23] = assay: Antifungal activity against Cryptococcus neoformans var. gattii by EUCAST method; format: functional, Cryptococcus bacillisporus; how it was run: as §3
Curvularia australiensis [24] = assay: Antifungal activity against Bipolaris australiensis; format: functional; how it was run: as §5
Candida tropicalis [25] = assay: Antifungal activity against Candida tropicalis by EUCAST method; format: functional; how it was run: as §4
Rhizopus arrhizus [26] = assay: Antifungal activity against Rhizopus oryzae; format: functional; how it was run: as §2
Clavispora lusitaniae [27] = assay: Antifungal activity against Candida lusitaniae; format: functional; how it was run: as §4
[28] = Antifungal activity against Rhinocladiella aquaspersa by EUCAST method; format: functional; how it was run: as §5
Fusarium oxysporum [29] = assay: Antifungal activity against Fusarium oxysporum by EUCAST method; format: functional
Absidia = assay: Antifungal activity against Absidia species; format: functional
Trichosporon asahii [30] = assay: Antifungal activity against Trichosporon asahii by EUCAST method; format: functional; how it was run: as §1
Aspergillus fumigatus [31] = assay: Antifungal activity against Aspergillus fumigatus by EUCAST method; format: functional
Cryptococcus gattii [32] = assay: Antifungal activity against Cryptococcus neoformans var. gattii; format: functional, Cryptococcus bacillisporus; how it was run: as §3
Lomentospora prolificans = assay: Antifungal activity against Scedosporium prolificans; format: functional; how it was run: as §2
[33] = Antifungal activity against Rhinocladiella aquaspersa; format: functional; how it was run: as §5
Sporothrix schenckii [34] = assay: Antifungal activity against Sporothrix schenckii by EUCAST method; format: functional; how it was run: as §2
Trichosporon inkin [35] = assay: Antifungal activity against Trichosporon inkin; format: functional; how it was run: as §1
Geotrichum candidum [36] = assay: Antifungal activity against Geotrichum candidum; format: functional
[37] = Antifungal activity against Rhizopus microsporus var. oligosporus; format: functional; how it was run: as §2
Trichosporon asahii [38] = assay: Antifungal activity against Trichosporon asahii; format: functional; how it was run: as §1
Candida albicans [39] = assay: Antifungal activity against Candida albicans; format: functional; how it was run: as §4
Mucor [40] = assay: Antifungal activity against Mucor species by EUCAST method; format: functional
Candida albicans [41] = assay: Antifungal activity against Candida albicans by EUCAST method; format: functional; how it was run: as §4
Curvularia lunata [42] = assay: Antifungal activity against Curvularia lunata by EUCAST method; format: functional; how it was run: as §5
Penicillium sp. [43] = assay: Antifungal activity against Penicillium species; format: functional
Nakaseomyces glabratus [44] = assay: Antifungal activity against Candida glabrata by EUCAST method; format: functional; how it was run: as §4
[45] = Antifungal activity against Cryptococcus neoformans var. neoformans by EUCAST method; format: functional; conditions: Cryptococcus deneoformans; how it was run: as §3
Candida parapsilosis [46] = assay: Antifungal activity against Candida parapsilosis by EUCAST method; format: functional; conditions: Lodderomyces parapsilosis; how it was run: as §4
Penicillium sp. [47] = assay: Antifungal activity against Penicillium species by EUCAST method; format: functional
Aspergillus niger [48] = assay: Antifungal activity against Aspergillus niger by EUCAST method; format: functional
Aspergillus fumigatus [49] = assay: Antifungal activity against Aspergillus fumigatus; format: functional
Cunninghamella [50] = assay: Antifungal activity against Cunninghamella species by EUCAST method; format: functional
Rhizopus arrhizus [51] = assay: Antifungal activity against Rhizopus oryzae by EUCAST method; format: functional; how it was run: as §2
Aspergillus niger [52] = assay: Antifungal activity against Aspergillus niger; format: functional
Nakaseomyces glabratus [53] = assay: Antifungal activity against Candida glabrata; format: functional; how it was run: as §4
Saccharomyces cerevisiae [54] = assay: Antifungal activity against Saccharomyces cerevisiae by EUCAST method; format: functional; how it was run: as §6
Geotrichum candidum [55] = assay: Antifungal activity against Geotrichum candidum by EUCAST method; format: functional
Cunninghamella [56] = assay: Antifungal activity against Cunninghamella species; format: functional
Mucor [57] = assay: Antifungal activity against Mucor species; format: functional
Aspergillus terreus [58] = assay: Antifungal activity against Aspergillus terreus; format: functional
Rhizomucor = assay: Antifungal activity against Rhizomucor species; format: functional
Talaromyces marneffei [59] = assay: Antifungal activity against Penicillium marneffei; format: functional
Scedosporium apiospermum [60] = assay: Antifungal activity against Scedosporium apiospermum; format: functional; how it was run: as §2
Fusarium oxysporum [61] = assay: Antifungal activity against Fusarium oxysporum; format: functional

Work on `CCC(C)n1ncn(-c2ccc(N3CCN(c4ccc(OCC5COC(Cn6cncn6)(c6ccc(Cl)cc6Cl)O5)cc4)CC3)cc2)c1=O` (stereo unspecified) [ITRACONAZOLE] yielded an MIC (Trichosporon inkin [1]) of 0.21 µg/mL (≈ 0.298 µM), an MFC (Sporothrix schenckii [2]) of 0.5 µg/mL (≈ 0.709 µM) and an MIC (Fusarium solani [3]) of 6 µg/mL (≈ 8.5 µM). The MFC (Saccharomyces cerevisiae [4]) was over 4 µg/mL, the MFC [5] was 0.5 µg/mL (≈ 0.709 µM) and the MIC (Clavispora lusitaniae [6]) was 0.07 µg/mL (≈ 0.0992 µM). For the same molecule, the MFC [7] was 2 µg/mL (≈ 2.83 µM), the MFC (Mucor hiemalis) was over 8 µg/mL and the MIC (Lichtheimia corymbifera [8]) was 2.5 µg/mL (≈ 3.54 µM). For the same molecule, the MIC [9] was 0.87 µg/mL (≈ 1.23 µM), the MIC (Talaromyces marneffei [10]) was 0.25 µg/mL (≈ 0.354 µM) and the MIC (Aspergillus terreus [11]) was 0.58 µg/mL (≈ 0.822 µM). For the same molecule, the MFC (Aspergillus flavus [12]) was 0.5 µg/mL (≈ 0.709 µM), the MIC (Scedosporium apiospermum [13]) was 2.66 µg/mL (≈ 3.77 µM) and the MIC (Curvularia australiensis [14]) was 0.12 µg/mL (≈ 0.17 µM). It also gave an MFC (Pichia kudriavzevii [15]) of 0.5 µg/mL (≈ 0.709 µM), an MFC (Candida parapsilosis [16]) of 0.06 µg/mL (≈ 0.085 µM) and an MFC (Fusarium solani [17]) of over 8 µg/mL. For the same molecule, the MIC (Pichia kudriavzevii [18]) was 1.1 µg/mL (≈ 1.56 µM), the MFC (Curvularia lunata [19]) was 0.5 µg/mL (≈ 0.709 µM) and the MFC (Lichtheimia corymbifera [20]) was over 2 µg/mL. For the same molecule, the MFC (Rhizopus) was over 4 µg/mL, the MIC (Aspergillus flavus [21]) was 0.59 µg/mL (≈ 0.836 µM) and the MFC (Candida tropicalis [22]) was over 0.25 µg/mL. It also gave an MIC (Cryptococcus gattii [23]) of 0.22 µg/mL (≈ 0.312 µM), an MFC (Curvularia australiensis [24]) of 0.5 µg/mL (≈ 0.709 µM) and an MIC (Candida tropicalis [25]) of 0.56 µg/mL (≈ 0.794 µM). The MFC (Rhizopus arrhizus [26]) was over 8 µg/mL, the MFC (Clavispora lusitaniae [27]) was 0.25 µg/mL (≈ 0.354 µM) and the MIC [28] was 0.12 µg/mL (≈ 0.17 µM). It also gave an MIC (Fusarium oxysporum [29]) of 4.5 µg/mL (≈ 6.38 µM), an MFC (Absidia) of over 2 µg/mL and an MIC (Trichosporon asahii [30]) of 0.17 µg/mL (≈ 0.241 µM). The MIC (Aspergillus fumigatus [31]) was 0.46 µg/mL (≈ 0.652 µM), the MFC (Cryptococcus gattii [32]) was 0.5 µg/mL (≈ 0.709 µM) and the MFC (Lomentospora prolificans) was over 8 µg/mL. The MFC [33] was 0.5 µg/mL (≈ 0.709 µM), the MIC (Sporothrix schenckii [34]) was 0.12 µg/mL (≈ 0.17 µM) and the MFC (Trichosporon inkin [35]) was 0.25 µg/mL (≈ 0.354 µM). The MFC (Geotrichum candidum [36]) was over 8 µg/mL, the MFC [37] was over 8 µg/mL and the MFC (Trichosporon asahii [38]) was over 4 µg/mL. It also gave an MFC (Candida albicans [39]) of 0.06 µg/mL (≈ 0.085 µM), an MIC (Mucor [40]) of 4.36 µg/mL (≈ 6.18 µM) and an MIC (Candida albicans [41]) of 0.23 µg/mL (≈ 0.326 µM). It also gave an MIC (Curvularia lunata [42]) of 0.03 µg/mL (≈ 0.0425 µM), an MFC (Penicillium sp. [43]) of over 2 µg/mL and an MIC (Nakaseomyces glabratus [44]) of 0.83 µg/mL (≈ 1.18 µM). It also gave an MIC [45] of 0.11 µg/mL (≈ 0.156 µM), an MIC (Candida parapsilosis [46]) of 0.32 µg/mL (≈ 0.453 µM) and an MIC (Penicillium sp. [47]) of 4.25 µg/mL (≈ 6.02 µM). The MIC (Aspergillus niger [48]) was 0.98 µg/mL (≈ 1.39 µM), the MFC (Aspergillus fumigatus [49]) was 2 µg/mL (≈ 2.83 µM) and the MIC (Cunninghamella [50]) was 1.75 µg/mL (≈ 2.48 µM). For the same molecule, the MIC (Rhizopus arrhizus [51]) was 4 µg/mL (≈ 5.67 µM), the MFC (Aspergillus niger [52]) was over 4 µg/mL and the MFC (Nakaseomyces glabratus [53]) was over 4 µg/mL. The MIC (Saccharomyces cerevisiae [54]) was 2 µg/mL (≈ 2.83 µM), the MIC (Geotrichum candidum [55]) was 1.45 µg/mL (≈ 2.05 µM) and the MFC (Cunninghamella [56]) was 4 µg/mL (≈ 5.67 µM). For the same molecule, the MFC (Mucor [57]) was over 4 µg/mL, the MFC (Aspergillus terreus [58]) was 0.5 µg/mL (≈ 0.709 µM) and the MFC (Rhizomucor) was over 2 µg/mL. It also gave an MFC (Talaromyces marneffei [59]) of 0.25 µg/mL (≈ 0.354 µM), an MFC (Scedosporium apiospermum [60]) of over 4 µg/mL and an MFC (Fusarium oxysporum [61]) of 0.25 µg/mL (≈ 0.354 µM).
